Laboratory results: paper PMC8448143 (Antimicrobial Agents and Chemotherapy, 2021)
“Also recorded” adds a separate entry of the source. Read-outs that look alike come from different tables or passages of the source.

Experiments:
[1] = test system: SARS-CoV-2 (2019-nCoV/USA-WA1/2020); assay: SARS-CoV-2 antiviral assay; format: cell-based; conditions: Vero E6 cells; CC50/EC50
[2] = test system: SARS-CoV-2 (2019-nCoV/USA-WA1/2020); assay: SARS-CoV-2 antiviral assay; format: cell-based; conditions: for EC90: Severe acute respiratory syndrome coronavirus 2, in Homo sapiens, 48 h; for Selectivity index: CC50/EC50
[3] = test system: SARS-CoV-2 (2019-nCoV/USA-WA1/2020); assay: SARS-CoV-2 antiviral assay; format: cell-based; conditions: for Selectivity index: Huh7.5 cells, CC50/EC50
in vitro [4] = conditions: African green monkey
in vitro [5] = conditions: human
[6] = test system: SARS-CoV-2 (2019-nCoV/USA-WA1/2020); assay: SARS-CoV-2 antiviral assay; format: cell-based; conditions: for Selectivity index: Calu-3 cells, CC50/EC50
[7] = test system: SARS-CoV-2 (2019-nCoV/USA-WA1/2020); assay: SARS-CoV-2 antiviral assay; format: cell-based; conditions: for Selectivity index: Caco-2 cells, CC50/EC50; for EC50 / EC90: Severe acute respiratory syndrome coronavirus 2, Caco-2, 48 h
human coronavirus 229E = assay: microbe, parasite or virus in culture; format: cell-based; conditions: MRC5, 72 h
[8] = Seven-day oral pharmacokinetics and tolerability in Syrian hamsters; format: in vivo
Method in brief: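 Syrian hamsters in groups of 3 received vehicle or test compound by oral gavage every 12 h for 7 days, at 16.9 or 13.2 mg/kg body weight. Plasma levels of the prodrug and its nucleoside metabolite were followed after dosing. Animals were monitored for adverse clinical signs.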

in vitro [9] = conditions: both, human, plasma
in vitro [10] = assay: in vitro
in vitro [11] = conditions: human; remark: listed apart in the source
in vitro [12] = conditions: human; remark: listed apart in the source
in vitro [13] = conditions: human; remark: listed apart in the source
[14] = ex vivo; cited from earlier work
[15] = in vivo, rhesus monkeys; cited from earlier work
SARS-CoV-2 [16] = conditions: Calu-3 2B4 cells; cited from earlier work
SARS-CoV-2 [17] = conditions: human alveolar epithelial (HAE) cells; cited from earlier work
[18] = cited from earlier work
[19] = Severe acute respiratory syndrome coronavirus 2, Huh7.5, 48 h
[20] = Severe acute respiratory syndrome coronavirus 2, Calu-3, 48 h

With `CCCCCCCCCCCCCCCCOCCCOP(=O)(O)OC[C@H]1O[C@@](C#N)(c2ccc3c(N)ncnn23)[C@H](O)[C@@H]1O` [HDP-P-RVn, {(2R,3S,4R,5R)-5-(4-aminopyrrolo[2,1-f][1,2, 4]triazin-7-yl)-5-cyano-3,4-dihydroxytetrahydrofuran-2-yl}methyl [3-(hexadecyloxy)propyl] hydrogen phosphate] the Selectivity index [1] was greater than 158, the EC90 [2] was 940 nM and the EC50 [3] was 190 nM. It also gave a Selectivity index [3] greater than 526, an EC50 [3, 19] of less than 200 nM and an EC90 [3, 19] of 400 nM. For the same compound, the CC50 (in vitro [4]) was greater than 100000 nM and the CC50 (in vitro [5]) was greater than 100000 nM.
In the case of `CCCCCCCCCCCCCCCCCCOC[C@H](COP(=O)(O)OC[C@H]1O[C@@](C#N)(c2ccc3c(N)ncnn23)[C@H](O)[C@@H]1O)OCc1ccccc1` [ODBG-P-RVn, {(2R,3S,4R,5R)-5-(4-aminopyrrolo[2,1-f][1,2, 4]triazin-7-yl)-5-cyano-3,4-dihydroxytetrahydrofuran-2-yl]methyl [(R)-2-(benzyloxy)-3-(octadecyloxy)propyl] hydrogen phosphate], the Selectivity index [1] is reported as 699, the Selectivity index ([2]; PSC-human lung cells) is reported as 410 and the EC90 [2] is reported as 260 nM. The Selectivity index [6] was 327, the EC50 [6, 20] was less than 350 nM and the EC90 [6, 20] was 330 nM. It also gave a Selectivity index [3] of 449, an EC50 [3, 19] of less than 200 nM and an EC90 [3, 19] of 150 nM. The Selectivity index [7] was 295, the EC50 [7] was 300 nM and the EC90 [7] was 330 nM. For the same compound, the EC50 (human coronavirus 229E) was 150 nM, the EC90 (human coronavirus 229E) was 540 nM and the tolerability ([8]; Syrian hamsters, oral gavage every 12 h for 7 days, 16.9 and 13.2 mg/kg) was “well tolerated; also recorded: well tolerated, and no adverse clinical signs were noted”. The “plasma level of ODBG-P-RVn relative to its EC90” value ([8]; Syrian hamsters, oral, at 12 h, days 1 and 7, EC90 in all cell lines studied) was “above the 90% effective concentration (EC90); also recorded: higher than the EC90”, the Tmax ([8]; Syrian, hamster, plasma, po) was 1 h and the CC50 (in vitro [4]) was 97900 nM. It also gave a half-life (in vitro [9]) greater than 24 h and a CC50 (in vitro [10]) of 61500 to 98200 nM.
Work on `CCCCCCCCCCCCCCCCCCOCCOP(=O)(O)OC[C@H]1O[C@@](C#N)(c2ccc3c(N)ncnn23)[C@H](O)[C@@H]1O` [ODE-P-RVn, {(2R,3S,4R,5R)-5-(4-aminopyrrolo[2,1-f][1,2, 4]triazin-7-yl)-5-cyano-3,4-dihydroxytetrahydrofuran-2-yl}methyl [2-(octadecyloxy)ethyl] hydrogen phosphate] yielded a Selectivity index [1] greater than 333, a Selectivity index ([2]; PSC-human lung cells) greater than 454 and an EC50 ([2]; PSC-human lung cells, […]) of 220 nM. For the same compound, the EC90 [2] was 700 nM, the EC50 [6] was 340 nM and the Selectivity index [6] was 290. It also gave an EC50 [6, 20] of less than 350 nM, an EC90 [6, 20] of 640 nM and an EC50 [3] of 190 nM. For the same compound, the Selectivity index [3] was greater than 526, the EC50 [3, 19] was less than 200 nM and the EC90 [3, 19] was 370 nM. It also gave a Selectivity index [7] greater than 129, an EC50 [7] of 770 nM and an EC90 [7] of 1250 nM. For the same compound, the CC50 (in vitro [4]) was greater than 100000 nM, the CC50 (in vitro [11]) was greater than 100000 nM and the CC50 (in vitro [12]) was 98700 nM. It also gave a CC50 (in vitro [5]) greater than 100000 nM and a CC50 (in vitro [13]) greater than 100000 nM.
In the case of `CCC(CC)COC(=O)[C@H](C)N[P@](=O)(OC[C@H]1O[C@@](C#N)(c2ccc3c(N)ncnn23)[C@H](O)[C@@H]1O)Oc1ccccc1` [RDV, remdesivir, reference compound], the EC90 [2] is reported as 230 nM, the EC50 [6, 20] is reported as 230 nM and the EC90 [6, 20] is reported as 310 nM. The EC50 [3, 19] was 60 nM, the EC90 [3, 19] was 120 nM and the EC50 [7] was 170 nM. For the same compound, the EC90 [7] was 280 nM, the EC50 (human coronavirus 229E) was 40 nM and the EC90 (human coronavirus 229E) was 260 nM. The “half-life (t1/2) in human plasma” value [14] was 1.15 h, the “persistence in plasma after intravenous infusion” value [15] was “less than 2 h” and the EC50 (SARS-CoV-2 [16]) was 280 nM. For the same compound, the EC50 (SARS-CoV-2 [17]) was 10 nM, the CC50 (in vitro [4]) was 101000 nM and the “persistence in plasma after intravenous infusion” value ([18]; in vivo, COVID-19 patients) was “less than 2 h”. For the same compound, the “drop of plasma level after the intravenous infusion stopped” value ([18]; two patients with COVID-19, 1 h after the infusion stopped) was greater than 90%.
In the case of `N#C[C@@]1(c2ccc3c(N)ncnn23)O[C@H](CO)[C@@H](O)[C@H]1O` [RVn, remdesivir nucleoside, reference compound], the Selectivity index ([2]; PSC-human lung cells) is reported as greater than 135, the EC90 [2] is reported as 2620 nM and the Selectivity index [6] is reported as greater than 666. It also gave an EC50 [6, 20] of 150 nM, an EC90 [6, 20] of 180 nM and a Selectivity index [3] greater than 312. The EC50 [3, 19] was 320 nM, the EC90 [3, 19] was 730 nM and the Selectivity index [7] was greater than 104. The EC50 [7] was 960 nM, the EC90 [7] was 1750 nM and the CC50 (in vitro [4]) was greater than 100000 nM. For the same compound, the CC50 (in vitro [11]) was greater than 100000 nM, the CC50 (in vitro [12]) was greater than 100000 nM and the CC50 (in vitro [5]) was greater than 100000 nM. The CC50 (in vitro [13]) was greater than 100000 nM.
